Reference: ChEMBL document CHEMBL1141109, “Synthesis of an estrogen receptor beta-selective radioligand: 5-[18F]fluoro-(2R,3S)-2,3-bis(4-hydroxyphenyl)pentanenitrile and comparison of in vivo distribution with 16alpha-[18F]fluoro-17beta-estradiol” (J Med Chem, 2005)

Assays:
[1] = Biodistribution of [18F]FEDPN in beta estrogen receptor knock out mouse brain after 2 h; (n=3); format: ADME, organism-based; settings: in vivo
How it was run: (§1)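 αERKO and βERKO mice, staged by daily vaginal smears and kept on estrogen-free chow, were studied in a nonestrous stage. Each mouse received 11 μCi of tracer in 130 μL of 10% ethanol/saline. Mice were killed at 30 min, 1 h or 2 h (n = 3 each). Organs were removed, blotted, weighed and gamma-counted against an injectate standard. Uptake is given as %ID/g ± SD.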

[2] = Biodistribution of [18F]-FEDPN in rat kidney after 1 hr when given in tail vein; (n=5); format: ADME, organism-based; settings: in vivo, iv
How it was run: (§2)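 Immature female Sprague–Dawley rats (<25 days old) anesthetized with isoflurane/O2. Given 20 µCi tracer by tail vein in 150 µL of 20% ethanol/saline. […] Killed at 30 min, 1 h or 2 h. Blood and organs blotted, weighed and gamma-counted against a standard dilution of the injectate. Reported as %ID/g ± SD, n=5.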

[3] = Biodistribution of [18F]-FEDPN in alpha estrogen receptor knock out mouse brain after 2 h; (n=3); format: ADME, organism-based; settings: in vivo
How it was run: (§3)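 ERKO female mice (αERKO or βERKO), rested 48 h after shipping, placed on estrogen-free chow, and staged by daily vaginal smears. Injected in a nonestrous stage with 11 µCi [18F]FEDPN in 130 µL of 10% ethanol/saline. Killed at 30 min, 1 h or 2 h. Organs counted and reported as %ID/g ± SD, three animals per point.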

[4] = Biodistribution of [18F]FEDPN in alpha estrogen receptor knock out mouse fat after 30 min; (n=3); format: ADME, organism-based, Adipose tissue; settings: in vivo, 0.5 h; how it was run: as §3
[5] = Biodistribution of [18F]-FEDPN in rat muscle after 1 hr block when given in tail vein; (n=5); format: ADME, organism-based, Muscle tissue; settings: in vivo, iv; how it was run: as §2
[6] = Biodistribution of [18F]FEDPN in beta estrogen receptor knock out mouse spleen after 1 h; (n=3); format: ADME, organism-based; settings: in vivo; how it was run: as §1
[7] = Biodistribution of [18F]-FEDPN in rat heart after 1 hr block when given in tail vein; (n=5); format: ADME, organism-based; settings: in vivo, iv; how it was run: as §2
[8] = Biodistribution of [18F]-FEDPN in rat uterus after 1 hr block when given in tail vein; (n=5); format: ADME, organism-based; settings: in vivo, iv; how it was run: as §2
[9] = Biodistribution of [18F]FEDPN in alpha estrogen receptor knock out mouse fat after 1 h; (n=3); format: ADME, organism-based, Adipose tissue; settings: in vivo; how it was run: as §3
[10] = biological target: Estrogen receptor (Mus musculus) (UniProt O08537+P19785); test: Ratio of [18F]FEDPN uptake in uterus of ERbeta KO-mouse (diestrus) and ERalpha KO-mouse (nonestrus) after 30 min
[11] = Biodistribution of [18F]FEDPN in beta estrogen receptor knock out mouse brain after 1 h; (n=3); format: ADME, organism-based; settings: in vivo; how it was run: as §1
[12] = Biodistribution of [18F]FEDPN in alpha estrogen receptor knock out mouse spleen after 30 min; (n=3); format: ADME, organism-based; settings: in vivo, 0.5 h; how it was run: as §1
[13] = Biodistribution of [18F]FEDPN in alpha estrogen receptor knock out mouse liver after 30 min; (n=3); format: ADME, organism-based; settings: in vivo, 0.5 h; how it was run: as §3
[14] = Biodistribution of [18F]FEDPN in alpha estrogen receptor knock out mouse fat after 2 h; (n=3); format: ADME, organism-based, Adipose tissue; settings: in vivo; how it was run: as §3
[15] = Biodistribution of [18F]-FEDPN in rat liver after 2 hr when given in tail vein; (n=5); format: ADME, organism-based; settings: in vivo, iv; how it was run: as §2
[16] = Biodistribution of [18F]FEDPN in beta estrogen receptor knock out mouse thymus after 2 h; (n=3); format: ADME, organism-based; settings: in vivo; how it was run: as §1
[17] = Biodistribution of [18F]-FEDPN in rat bone after 2 h when given in tail vein; (n=5); format: ADME, organism-based, Bone element; settings: in vivo, iv; how it was run: as §2
[18] = Biodistribution of [18F]FEDPN in rat bone after 1 h block when given in tail vein; (n=5); format: ADME, organism-based, Bone element; settings: in vivo, iv
How it was run: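 Immature female Sprague–Dawley rats (<25 days old) under isoflurane/O2 got 20 µCi tracer in 150 µL 20% ethanol/saline by tail vein. […] Rats were killed at 30 min, 1 h or 2 h. Organs were blotted, weighed and gamma-counted against an injectate standard. Data are %ID/g ± SD, five rats per point.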

[19] = Biodistribution of [18F]-FEDPN in alpha estrogen receptor knock out mouse uterus after 1 h; (n=3); format: ADME, organism-based; settings: in vivo; how it was run: as §3
[20] = Biodistribution of [18F]FEDPN in beta estrogen receptor knock out mouse bone after 1 h; (n=3); format: ADME, organism-based, Bone element; settings: in vivo; how it was run: as §1
[21] = Biodistribution of [18F]-FES in alpha estrogen receptor knock out mouse bone after 2 h; (n=3); format: ADME, organism-based, Bone element; settings: in vivo
How it was run: (§4)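 Female αERKO mice were rested 48 h after shipping and fed estrogen-free chow. They were staged by daily vaginal smears and studied in diestrus. Each received 13 µCi [18F]FES in 100 µL 10% ethanol/saline and was sacrificed at 30 min, 1 h or 2 h (n = 3 per time). Tissue uptake is given as %ID/g ± SD.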

[22] = Biodistribution of [18F]FES in alpha estrogen receptor knock out mouse kidney after 30 min; (n=3); format: ADME, organism-based; settings: in vivo, 0.5 h; how it was run: as §4
[23] = Biodistribution of [18F]FES in beta estrogen receptor knock out mouse blood after 30 min(n=2); mice in nonestrus stage; format: ADME, organism-based; settings: in vivo, 0.5 h
[24] = Biodistribution of [18F]FES in alpha estrogen receptor knock out mouse lung after 30 min; (n=3); format: ADME, organism-based; settings: in vivo, 0.5 h; how it was run: as §4
[25] = Biodistribution of [18F]FES in beta estrogen receptor knock out mouse thymus after 30 min; (n=3); format: ADME, organism-based; settings: in vivo, 0.5 h
[26] = Biodistribution of [18F]FES in beta estrogen receptor knock out mouse heart after 30 min(n=2); mice in nonestrus stage; format: ADME, organism-based; settings: in vivo, 0.5 h
[27] = Biodistribution of [18F]FES in beta estrogen receptor knock out mouse thymus after 30 min(n=2); mice in nonestrus stage; format: ADME, organism-based; settings: in vivo, 0.5 h
[28] = Biodistribution of [18F]-FES in beta estrogen receptor knock out mouse thymus after 1 h; (n=3); format: ADME, organism-based; settings: in vivo
How it was run: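 Female βERKO mice in estrus were used because repeated swabbing had induced pseudopregnancy. They were fed estrogen-free chow. Each received 13 µCi [18F]FES in 100 µL 10% ethanol/saline and was sacrificed at 30 min, 1 h or 2 h (n = 3 each). Tissue uptake is given as %ID/g ± SD.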

[29] = Biodistribution of [18F]-FES in beta estrogen receptor knock out mouse brain after 30 min; (n=3); format: ADME, organism-based; settings: in vivo, 0.5 h
How it was run: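 βERKO mice rested 48 h after shipping, fed estrogen-free chow and staged by vaginal smears. Repeated swabbing caused pseudopregnancy in some, so this group was studied in estrus. Mice given [18F]FES were sacrificed at 30 min (n = 3). Uptake is reported as %ID/g ± SD.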

[30] = Biodistribution of [18F]FES in beta estrogen receptor knock out mouse bone after 1 h; (n=3); format: ADME, organism-based, Bone element; settings: in vivo
[31] = Biodistribution of [18F]-FES in alpha estrogen receptor knock out mouse kidney after 2 h; (n=3); format: ADME, organism-based; settings: in vivo
How it was run: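 Female αERKO mice rested 48 h after shipping and fed estrogen-free chow. Estrous stage was checked by daily vaginal smears, and mice were used in diestrus. Each received 13 µCi [18F]FES in 100 µL 10% ethanol/saline. Animals were sacrificed at 30 min, 1 h or 2 h (n = 3 each). Tissue uptake is reported as %ID/g ± SD.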

[32] = Biodistribution of [18F]FES in alpha estrogen receptor knock out mouse blood after 2 h; (n=3); format: ADME, organism-based; settings: in vivo; how it was run: as §4
[33] = Biodistribution of [18F]FES in beta estrogen receptor knock out mouse lung after 30 min; (n=3); format: ADME, organism-based; settings: in vivo, 0.5 h

Estrogen receptor (Mus musculus), sequence (O08537 whole entry, looked up): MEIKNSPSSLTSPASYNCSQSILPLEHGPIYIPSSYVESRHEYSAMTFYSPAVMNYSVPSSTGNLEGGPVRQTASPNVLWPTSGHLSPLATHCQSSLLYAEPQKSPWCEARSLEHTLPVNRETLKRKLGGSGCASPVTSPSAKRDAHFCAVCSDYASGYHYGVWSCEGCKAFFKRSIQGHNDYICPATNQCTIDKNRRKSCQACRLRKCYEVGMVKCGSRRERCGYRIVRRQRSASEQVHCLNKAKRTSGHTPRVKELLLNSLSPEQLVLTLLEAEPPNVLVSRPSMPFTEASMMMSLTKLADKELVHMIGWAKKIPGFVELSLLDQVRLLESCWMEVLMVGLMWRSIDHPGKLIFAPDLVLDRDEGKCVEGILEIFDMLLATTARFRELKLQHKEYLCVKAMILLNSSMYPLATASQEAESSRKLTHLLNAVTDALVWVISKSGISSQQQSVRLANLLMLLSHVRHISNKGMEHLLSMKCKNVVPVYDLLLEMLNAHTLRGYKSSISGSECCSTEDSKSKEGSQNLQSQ
Estrogen receptor (Mus musculus), sequence (P19785 whole entry, looked up): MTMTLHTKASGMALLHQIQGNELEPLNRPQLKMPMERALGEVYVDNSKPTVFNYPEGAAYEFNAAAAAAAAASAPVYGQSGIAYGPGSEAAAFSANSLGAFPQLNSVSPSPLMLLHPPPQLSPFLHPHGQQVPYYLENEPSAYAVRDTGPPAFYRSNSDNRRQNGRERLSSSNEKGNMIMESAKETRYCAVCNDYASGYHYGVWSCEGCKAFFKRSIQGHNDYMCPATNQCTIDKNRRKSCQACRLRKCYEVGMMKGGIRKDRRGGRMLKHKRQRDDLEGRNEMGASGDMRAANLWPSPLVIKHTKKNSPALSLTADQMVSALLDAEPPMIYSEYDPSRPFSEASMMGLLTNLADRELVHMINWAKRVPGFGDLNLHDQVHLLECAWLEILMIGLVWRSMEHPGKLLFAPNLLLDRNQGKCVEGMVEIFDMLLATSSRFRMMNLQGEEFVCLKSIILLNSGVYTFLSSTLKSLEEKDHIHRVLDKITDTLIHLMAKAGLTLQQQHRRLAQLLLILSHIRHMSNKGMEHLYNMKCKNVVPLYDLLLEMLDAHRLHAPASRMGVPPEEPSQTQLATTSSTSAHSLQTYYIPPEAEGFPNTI

N#C[C@H](c1ccc(O)cc1)[C@@H](CCF)c1ccc(O)cc1
Biodistribution [1]: 0.3 %ID/g
Biodistribution [2]: 1.75 %ID/g
Biodistribution [3]: 0.28 %ID/g
Biodistribution [4]: 0.57 %ID/g
Biodistribution [5]: 0.2 %ID/g
Biodistribution [6]: 0.4 %ID/g
Biodistribution [7]: 0.19 %ID/g
Biodistribution [8]: 0.34 %ID/g
Biodistribution [9]: 0.27 %ID/g
Ratio [10]: 1.67
Biodistribution [11]: 0.47 %ID/g
Biodistribution [12]: 0.99 %ID/g
Biodistribution [13]: 3.7 %ID/g
Biodistribution [14]: 0.09 %ID/g
Biodistribution [15]: 0.62 %ID/g
Biodistribution [16]: 0.11 %ID/g
Biodistribution [17]: 1.88 %ID/g
Biodistribution [18]: 1.82 %ID/g
Biodistribution [19]: 0.37 %ID/g
Biodistribution [20]: 4.92 %ID/g

C[C@]12CC[C@@H]3c4ccc(O)cc4CC[C@H]3[C@@H]1C[C@@H](F)[C@@H]2O [FLUOROESTRADIOL]
Biodistribution [21]: 0.23 %ID/g
Biodistribution [22]: 2.46 %ID/g
Biodistribution [23]: 0.73 %ID/g
Biodistribution [24]: 2.19 %ID/g
Biodistribution [25]: 1.38 %ID/g
Biodistribution [26]: 0.95 %ID/g
Biodistribution [27]: 1.65 %ID/g
Biodistribution [28]: 0.92 %ID/g
Biodistribution [29]: 0.71 %ID/g
Biodistribution [30]: 1.08 %ID/g
Biodistribution [31]: 0.72 %ID/g
Biodistribution [32]: 0.12 %ID/g
Biodistribution [33]: 3.74 %ID/g
